The source of these data is ChEMBL document CHEMBL1123489, “Antineoplastic activity of 3'-(chloroethyl)nitrosourea analogues of 2'-deoxyuridine and 2'-deoxy-5-fluorouridine” (J Med Chem, 1986).

The subject of data set [1] is L1210. In words: Compound was tested in vitro for cytotoxicity against L1210 leukemia cells in tumor bearing mice. The class given is functional. To be noted: Mus musculus, read-out: ED50 (the source's name). In short, it runs like this:
(§1)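 Mouse L1210 cells grown in suspension in Fischer's medium with 10% horse serum, 37 °C, 5% CO2. Exponential-phase cells at 2 × 10⁴ cells/mL exposed to compound. Cell number counted against drug-free control after 24, 48 and 72 h. ED50 (concentration inhibiting growth by 50%) estimated from dose-response curves from replicate independent experiments.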

The subject of data set [2] is L1210. In words: Effect on the survival time of mice bearing L1210 leukemia at a dose of 40 mg/kg on 30th day. The class given is functional, Mus musculus.
Data set [3] deals with L1210. In words: Effect on the survival time of mice bearing L1210 leukemia at a dose of 80 mg/kg on 30th day. The class given is functional, Mus musculus.
For data set [4], the system named is L1210. Nature of the data set: Effect on the maximum weight loss of mice bearing L1210 leukemia at a dose of 80 mg/kg on days 11. The class given is functional, Mus musculus.
For data set [5], the system named is L1210. Nature of the data set: Effect on the maximum weight loss of mice bearing L1210 leukemia at a dose of 20 mg/kg. To be noted: Mus musculus.
The subject of data set [6] is L1210. In words: Compound was tested in vitro for carbomoylating activity against L1210 leukemia cells in tumor bearing mice. The class given is functional, Mus musculus. In short, it runs like this: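 Extent of carbamoylation of 5'-amino-5'-deoxythymidine measured after incubation with nitrosourea for 6 h at 37 °C in phosphate-buffered saline. Activity expressed relative to BCNU (set at 1.00). Three determinations per compound.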

Data set [7] concerns L1210. Nature of the data set: Effect on the survival time of mice bearing L1210 leukemia at a dose of 40 mg/kg. It is filed as functional, Mus musculus. In short, it runs like this: (§2)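 L1210 ascites cells from 7-day growths in donor CDF1 female mice were diluted in isotonic saline, and about 10^5 cells were injected i.p. Drug was given as one i.p. injection in isotonic saline, 24 h after implantation. Groups held five or six weight-matched mice, with saline vehicle controls. T/C × 100 = treated/control survival time in dying animals; >60-day survivors counted.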

For data set [8], the system named is L1210. Nature of the data set: Effect on the survival time of mice bearing L1210 leukemia at a dose of 20 mg/kg. It is filed as functional, Mus musculus. In short, it runs like this: as §2
The test system of data set [9] is L1210. Nature of the data set: Compound was tested in vitro for alkylating activity against L1210 leukemia cells in tumor bearing mice. It is filed as functional, Mus musculus. The essentials:
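4-(4-Nitrobenzyl)pyridine alkylation measured after 120 min at 37 °C, pH 6.4. Activity expressed relative to BCNU (set at 1.00). Three determinations per compound.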

In data set [10] the test system is L1210. Nature of the data set: Effect on the survival time of mice bearing L1210 leukemia at a dose of 20 mg/kg on 30th day. The class given is functional, Mus musculus.
For data set [11], the system named is L1210. Nature of the data set: Effect on the survival time of mice bearing L1210 leukemia at a dose of 80 mg/kg. The class given is functional, Mus musculus. In short, it runs like this:
as §2

Data set [12] in a line: Half-life, determined by incubation at 37 degree celsius in PBS (pH 7.4).
The test system of data set [13] is L1210. In words: Compound was tested in vitro for cytotoxicity against L1210 leukemia cells in tumor bearing mice. The class given is functional. To be noted: Mus musculus, read-out: ED50 (the source's name). The essentials: as §1
Data set [14] has as its system L1210. Nature of the data set: Effect on the maximum weight loss of mice bearing L1210 leukemia at a dose of 40 mg/kg on days 6-8.
In data set [15] the test system is L1210. In words: Effect on the maximum weight loss of mice bearing L1210 leukemia at a dose of 40 mg/kg on days 5-8.
Data set [16] relates to L1210. In words: Effect on the maximum weight loss of mice bearing L1210 leukemia at a dose of 80 mg/kg on days 9. The class given is functional, Mus musculus.

With `N[C@H]1C[C@H](n2ccc(=O)[nH]c2=O)O[C@@H]1CO`, the EC50 with L1210 [1] amounted to 18 µM.
A word on the T/C: it is the result in the treated group divided by that in the control group, in per cent. As usually defined, the half-life is the time needed for the level to fall by half in the phase considered. High values mean slow loss, low ones fast loss. Turning to `O=NN(CCCl)C(=O)N[C@@H]1CC(n2ccc(=O)[nH]c2=O)O[C@@H]1CO` (stereo not given in full), the Body weight in the data set with L1210 [2] was 22.1 g; with L1210 [3], 20.8 g; in the data set with L1210 [7], 19 g; in the data set on L1210 [8], 18.8 g; in the data set on L1210 [10], 22 g; with L1210 [11], 19.5 g. For the same compound, the Max weight loss with L1210 [4] is reported as 21%; with L1210 [5], “None”; in the data set with L1210 [14] it was 2%. The Activity was 0.85 in the data set on L1210 [6] and 1.65 in the data set with L1210 [9]. The Average survival days in the data set with L1210 [7] is on record as 31; with L1210 [8], 20.4; in the data set with L1210 [11], 8.3. Moreover, the values for the T/C in the data set on L1210 [7], in the data set with L1210 [8] and with L1210 [11] were 369%, 243% and 99%, respectively. The results for the Weight change in the data set with L1210 [7], in the data set with L1210 [8] and in the data set on L1210 [11] were 5%, 9% and 13%, respectively. In [12], this compound registered a half-life of 27.3 min. In addition, the EC50 with L1210 [13] came out at 12.5 µM.
Regarding `NC1CC(n2cc(F)c(=O)[nH]c2=O)OC1CO` (stereo not given), the EC50 in the data set on L1210 [1] came out at 15 µM.
`O=NN(CCCl)C(=O)NCCCl` [CARMUSTINE]: the Activity with L1210 [6] and in the data set with L1210 [9] was 1 in each case. Also, in the data set on L1210 [1], the EC50 is 4 µM. The half-life in data set [12] stood at 50 min.
For the compound `Cc1cn(C2CC(NC(=O)N(CCCl)N=O)C(CO)O2)c(=O)[nH]c1=O` (stereo not given), the Activity worked out at 0.85 with L1210 [6] and 2 in the data set on L1210 [9]. Further, in the data set with L1210 [1], the EC50 came to 1.5 µM. This compound had a half-life in data set [12] of 37.3 min.
Turning to `O=NN(CCCl)C(=O)N[C@@H]1CC(n2cc(F)c(=O)[nH]c2=O)O[C@@H]1CO` (stereo not given in full), the Body weight is on record as 22.1 g in the data set with L1210 [2]; 21.3 g in the data set with L1210 [3]; 19.5 g in the data set on L1210 [7]; 26.1 g with L1210 [8]; 22 g in the data set with L1210 [10]; 20.5 g with L1210 [11]. Besides, the results for the Max weight loss in the data set on L1210 [15], in the data set on L1210 [5] and in the data set on L1210 [16] were 3%, “None” and 14%, respectively. For the same compound, the Activity in the data set with L1210 [6] turned out to be 0.77; in the data set with L1210 [9], 1.78. In addition, in the data set on L1210 [1], the EC50 turned out to be 2.5 µM. For the same compound, the Average survival days in the data set with L1210 [7] was determined as 14; in the data set on L1210 [8], 18.7; with L1210 [11], 9. For the same compound, the T/C with L1210 [7] is reported as 167%; in the data set on L1210 [8], 223%; in the data set with L1210 [11] it was 107%. The Weight change turned out to be 5% in the data set on L1210 [7], 4% in the data set with L1210 [8] and 4% with L1210 [11]. The compound also displayed a half-life in [12] of 36.1 min.
Consider `Cc1cn([C@H]2C[C@H](N)[C@@H](CO)O2)c(=O)[nH]c1=O` [3-AMINO- 3-DEOXYTHYMIDINE], for which the EC50 with L1210 [1] turned out to be 0.8 µM.
